Published values pooled from the literature.
Compare with care: the assays were run in different laboratories.

| Structure (SMILES) | test | system | conditions | measurement | value |
| --- | --- | --- | --- | --- | --- |
| Cc1[nH]c(C)c(S(=O)(=O)Nc2ccc(S(F)(F)(F)(F)F)cc2)c1C(=O)N1CCC(F)(F)C1 | – | mouse, brain | intraperitoneal, 40 mg/kg | Tmax | 120 min |
| CC(C)NCC(O)COc1cccc2ccccc12 (stereo not shown) | – | Caco-2 | 10 µM, 2 h, pH 7.4 | efflux ratio | 0.7 |
| O=c1c2cc(Cl)c(CO)cc2[nH]c(=S)n1Cc1cccnc1 | – | Caco-2 | 10 µM, 90 min, pH 7.4 | efflux ratio | ~2 |
| N=C(N)NCCC[C@H](NC(=O)[C@H](Cc1ccccc1)NC(=O)[C@H](CCC(N)=O)NC(=O)OCc1ccccc1)C(=O)c1nccs1 | – | female C57BL/6 mouse, plasma | intravenous, 5 mg/kg | Tmax | 5 min |
| CCOC(=O)c1c(NC(=O)CNC(C)C)sc2c1CCCCC2 | – | male mouse, brain | intraperitoneal, 100 mg/kg, single dose | Tmax | 30 min |
| CC(=O)c1c(C)c2cnc(Nc3ccc(C4CCN(CCS(C)(=O)=O)CC4)cn3)nc2n(C2CCCC2)c1=O | – | Caco-2 | 10 µM | efflux ratio | 0.96 |
| C[C@H]1O[C@@H](O[C@H]2[C@@H](O)C[C@H](O[C@H]3[C@@H](O)C[C@H](O[C@H]4CC[C@@]5(C)[C@H](CC[C@@H]6[C@@H]5C[C@@H](O)[C@]5(C)[C@@H](C7=CC(=O)OC7)CC[C@]65O)C4)O[C@@H]3C)O[C@@H]2C)C[C@H](O)[C@@H]1O | – | Caco-2 | 10 µM, 2 h, pH 7.4 | efflux ratio | 8.9 |
| O=c1c2cc(Cl)c(CO)cc2[nH]c(=S)n1Cc1cncnc1 | – | Caco-2 | 10 µM, 90 min, pH 7.4 | efflux ratio | ~2 |
| COc1cc(C(=O)c2nc(-c3cccc4[nH]ccc34)c[nH]2)cc(OC)c1OC | – | male CD-1 mouse, plasma | intraperitoneal, 15 mg/kg | Tmax | 8.4 min |
| CC(C)CC(=O)OC[C@H]1O[C@@](C#N)(c2ccc3c(N)ncnn23)[C@H](O)[C@@H]1O | general toxicity | beagle dog | oral, multiple doses | NOAEL | 100 mg/kg/day |
